UPR CHOP act – apoptotic UPR (CHOP) activation | CHO-CHOP luciferase reporter, luminescence; percent of tunicamycin response over DMSO baseline | activation, % at 10 µM | 330,000 tested, 0.34% active;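 active means at 10 µM dose, activation of 40% or more, normalized to positive control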;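 further: 100% = tunicamycin at 10 µg/mL and 0% = DMSO alone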
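System: CHO-CHOP luciferase reporter cell line | Buffer or medium: F12 medium containing 10% fetal bovine serum | Doses: One dose, 10 µM in 0.5% DMSO | Times: 6 h compound exposure at 37 °C after overnight seeding | Signal: Luciferase luminescence | Read-out: % activation vs tunicamycin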
TLR9-MyD88 inh – blocks human TLR9 binding to MyD88. CHO BLA complementation TLR9-MyD88, CCF4 FRET ratio. inhibition, % at 4.98 µM. Q9NR96+Q99836. 340,000 tested, 0.21% active;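 active means inhibition above the mean over all tested compounds plus 3 SD, cut at about 21% in these data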;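 further: 0% = DMSO only wells and 100% = clavulanate BLA inhibitor control wells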
XBP1 UPR activ – activators of adaptive arm of unfolded protein response (XBP1); 330,000 tested, 0.33% active; AID 463104; activation, % at 20 µM; CHO-XBP1 luciferase reporter, IRE1-XBP1 UPR activation, luminescence; percent of tunicamycin response, DMSO as zero;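 active means versus positive control, 20 µM dose yields 30% or more activation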;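 further: 100% = tunicamycin at 10 µg/mL and 0% = DMSO only wells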
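Material: CHO-XBP1 cells stably carrying IRE1-XBP1-driven luciferase reporter | Medium: F12 with 10% serum | Compound dosing: 20 µM single concentration, DMSO 1% | Incubation: Overnight seeding at 37 °C, 6 h compound treatment at 37 °C | Detection: Steady-Glo luminescence read | Read-out basis: % activation of reporter signal versus tunicamycin and DMSO controls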
CHOP inhibitor – CHOP inhibition in unfolded protein response; CHO-K1 CHOP-promoter luciferase, tunicamycin-induced, 15-18 h; inhibition, % at 10 µM; 220,000 tested, 3.8% active;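 active means compounds that reduced the stress-induced luciferase reporter signal by more than about 70% of percent inhibition, limit read from the data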;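 further: 0% = tunicamycin plus vehicle and 100% = wells without tunicamycin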
NOD2 RIPK2 PPI – blocks binding of human NOD2 to RIPK2; O43353; CHO BLA complementation NOD2-RIPK2, CCF4 ratio; 360,000 tested, 0.38% active; AID 624267; inhibition, % at 4.98 µM; in the data active means inhibition above about 21%;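 further: 0% = vehicle only and 100% = reference blocker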
Target sequence (O43353 whole entry, looked up): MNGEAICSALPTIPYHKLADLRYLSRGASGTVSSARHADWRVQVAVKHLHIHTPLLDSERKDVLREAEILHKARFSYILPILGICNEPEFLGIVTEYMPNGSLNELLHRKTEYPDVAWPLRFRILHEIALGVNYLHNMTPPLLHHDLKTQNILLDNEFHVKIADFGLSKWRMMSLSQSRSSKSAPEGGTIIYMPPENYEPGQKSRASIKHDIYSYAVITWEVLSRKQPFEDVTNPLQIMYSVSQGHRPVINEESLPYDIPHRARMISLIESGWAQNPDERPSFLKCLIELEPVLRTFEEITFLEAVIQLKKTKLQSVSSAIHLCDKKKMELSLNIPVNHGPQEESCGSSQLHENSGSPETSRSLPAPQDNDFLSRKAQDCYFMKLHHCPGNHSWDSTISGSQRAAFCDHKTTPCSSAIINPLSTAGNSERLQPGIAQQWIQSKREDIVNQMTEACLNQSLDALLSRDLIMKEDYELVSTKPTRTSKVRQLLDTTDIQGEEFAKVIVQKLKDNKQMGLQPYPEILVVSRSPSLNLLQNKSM
TLR4-MyD88 BLA – TLR4-MyD88 interaction inhibition in cells. O00206+Q99836. HeLa CL3-4 TLR4/MyD88 BLA complementation, FRET ratio. inhibition, % at 8.4 µM. 200,000 tested, 0.18% active. AID 861; in the data active means inhibition above about 25%;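 further: 0% = vehicle and 100% = reference inhibitor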
* hit, by the source's call; . = no result shown. This excerpt belongs to a sample that is enriched for hits.

SMILES	UPR CHOP act	TLR9-MyD88 inh	XBP1 UPR activ	CHOP inhibitor	NOD2 RIPK2 PPI	TLR4-MyD88 BLA
C#CCOCCOCCOCCNc1nc(N2CCN(C(=O)CCCCCCCCCCNC(=O)Cn3cc(CCCCCN)nn3)CC2)nc(N2CCN(C(=O)CCCCCCCCCCNC(=O)[C@H]([C@@H](C)CC)n3cc(CCCCN=C(N)N)nn3)CC2)n1	0	40*	5	.	35*	.
FC(F)(F)c1cccc(Cc2noc(CN3CCCCC3c3ccccn3)n2)c1 (stereo not drawn)	-1	13	-1	74*	-7	7
Cc1sc2ncn3ncnc3c2c1C	0	2	3	90*	-5	-4
Cc1ccc(-c2[nH]nc(N)c2N=Nc2cccc(Cl)c2C)cc1	.	13	.	92*	20	9
Cc1ccc2nc(/C(C#N)=C\c3cc(C)n(-c4cccc([N+](=O)[O-])c4)c3C)[nH]c2c1	1	0	2	-16	-7	17
Cc1nc(SCC(=O)Nc2ccccc2C(F)(F)F)c(C#N)c(C)c1CC(=O)c1ccc(Br)cc1	-1	.	33*	88*	.	-3
CC1CN=C(c2cccn2Cc2ccc(F)cc2Cl)O1 (stereo not drawn)	-2	-2	-1	72*	0	8
CCOc1ccc(NC(=O)Cc2ccc(S(=O)(=O)N3CCCCC3)cc2)cc1OCC	1	-4	-3	.	8	.
CCOC(=O)c1c(-c2ccccc2)csc1NC(=O)C1CCCO1 (stereo not drawn)	0	-8	4	83*	-10	-1
Cc1cccc(CN(CC(=O)N/N=C/c2ccco2)S(=O)(=O)c2ccc(Cl)cc2)c1	0	-8	-5	-1	-1	-4
O=C(NCCC(=O)N1CCCC(C(F)(F)F)C1)c1ccccc1Cl (stereo not drawn)	2	-6	-9	.	-3	.
CCN(CC)c1cccc(OC(=O)c2cccnc2Cl)c1	3	7	3	.	-2	.
O=[N+]([O-])c1ccc(NN=CC2CCCCCC2)c([N+](=O)[O-])c1	.	.	.	.	-24	.
CC(=O)c1sc(NC(=O)COc2c(C)cc(Cl)cc2C)nc1C	-2	.	-3	83*	.	-4
Cc1ccc(S(=O)(=O)NC(CC(=O)n2nc(C)cc2C)c2ccccc2)cc1 (stereo not drawn)	1	-17	1	80*	4	-4
N#Cc1cccc(C(=O)Nc2cc(S(=O)(=O)N3CCOCC3)ccc2N2CCCC2)c1	-1	0	-1	.	0	.
CC1(C)CC(=O)C=C(NC2=CC3OC(c4ccccc4)OCC3OC2=O)C1 (stereo not drawn)	17	2	-3	103*	20	4
Cc1ccc(C(=O)OC2CCS(=O)(=O)c3sccc32)cc1 (stereo not drawn)	-1	3	0	77*	4	0
CCCCOc1ccccc1C(=O)NNC(=S)NC(=O)c1ccccc1[N+](=O)[O-]	0	3	-3	.	5	.
COCCn1nnnc1C(c1cc2cc(OC)ccc2[nH]c1=O)N1CCC(Cc2ccccc2)CC1 (stereo not drawn)	0	-6	-3	.	-15	1
CCCCn1c(N)c(N(C)C(=O)c2ccc(Br)o2)c(=O)[nH]c1=O	0	-14	-1	.	-13	.
COCCOc1cc(Nc2nnc(C(F)(F)F)s2)c(Cl)cc1Cl	2	1	0	77*	8	-4
COc1cccc(N2CC(C(=O)Nc3nnc(SCCN4CCOCC4)s3)CC2=O)c1 (stereo not drawn)	1	-11	-3	.	-10	.
CCOC(=O)Cc1csc(NC(=O)NC2(C(F)(F)F)Oc3ccccc3O2)n1	2	1	11	92*	-6	-7
CC1CCN(CC(CS(=O)(=O)c2ccc([N+](=O)[O-])cc2)N2CCC(C)CC2)CC1 (stereo not drawn)	34	-9	-5	71*	-16	.
SMILES	UPR CHOP act	TLR9-MyD88 inh	XBP1 UPR activ	CHOP inhibitor	NOD2 RIPK2 PPI	TLR4-MyD88 BLA
Clc1ccc(Sc2cnc3ccccc3n2)cc1	3	-8	0	76*	-1	3
Cc1ccc(CSc2nc3c(c(=O)[nH]c(=O)n3C)n2CCC(C)C)cc1	-1	-4	7	106*	-14	4
CCOc1ccc(C(c2c(NC(=O)c3ccccc3)sc(C)c2C)N2CCN(CCO)CC2)cc1 (stereo not drawn)	2	5	3	83*	-2	-14
Cc1cc(C)c2c(N)c(C(=O)Nc3ncc(C)s3)sc2n1	-10	-6	-8	96*	3	17
CCOC(=O)c1ccc(NC(=O)CCC2COc3ccccc3O2)cc1 (stereo not drawn)	-2	-1	-3	34	1	6
CC1CCCN(C(=O)CSc2nnc(-c3ccncc3)n2C)C1 (stereo not drawn)	0	5	-1	-17	8	-15
CCc1nc2c(OCC(=O)c3ccc(Cl)cc3Cl)cccn2c1N(C)C(=O)c1cccs1	.	.	.	.	-11	.
Cc1ccc(CN(C)CC(=O)Nc2ccc3c(c2)CCC3)cc1	2	-2	-1	-25	6	5
O=c1c2ccccc2c(-c2ccc(O)cc2)nn1-c1cccc(C(F)(F)F)c1	0	11	2	94*	-4	2
Cc1ccc(C(C)C)c(OCCNC(=S)Nc2cccc3ccccc23)c1	0	-1	4	76*	-2	-5
CCc1ccc(OCC(=O)NC(NC(=S)Nc2ccccc2OC)C(Cl)(Cl)Cl)cc1 (stereo not drawn)	0	-1	0	9	3	7
CCOC(=O)C1CCCCN1C(=O)CCc1c(C)nc2cc(-c3ccccc3)nn2c1C (stereo not drawn)	-4	-3	-5	73*	-7	-5
COc1cccc(CN2CCC2(C)C(=O)NCc2cccc(C(F)(F)F)c2)c1OC (stereo not drawn)	.	.	.	.	13	.
O=C(COc1ccc2ccccc2c1)Nc1nc2ccccc2[nH]1	0	2	3	78*	-1	10
C/C(=N\NC(=O)COc1ccc(C(C)(C)C)cc1)c1ccc(OC(F)F)cc1	5	8	0	94*	0	-2
CN(C)S(=O)(=O)c1ccc(N2CCCC2)c(C(=O)NC2CCC(O)CC2)c1 (stereo not drawn)	0	1	-1	.	2	.
Cc1ccc(Cn2ccc(NC(=O)c3cc4nc(-c5ccco5)cc(C(F)(F)F)n4n3)n2)cc1	1	-9	5	93*	-11	-15
O=C1CCC(=O)N1CCSC(=S)N1CCSCC1	3	10	3	-9	-2	.
CCCCN(C(=O)c1ccc(S(=O)(=O)N(C)C)cc1)c1ccccc1	-2	4	-1	20	-7	.
O=C(CCCn1c(=O)c2ccccc2n(CC(=O)NCc2ccco2)c1=O)NCc1ccco1	-1	8	0	73*	-9	-5
Cc1[nH]nc(N=CC2=C(O)CC(C)(C)CC2=O)c1-c1ccc(Cl)cc1	6	0	13	92*	3	2
